Assay results reported in ChEMBL document CHEMBL1145214, “Synthesis, structure-activity relationships at the GABA(A) receptor in rat brain, and differential electrophysiological profile at the recombinant human GABA(A) receptor of a series of substituted 1,2-diphenylimidazoles” (J Med Chem, 2005).

Assays:
[1] = molecular target: GABA A receptor alpha-2/beta-2/gamma-2 (Homo sapiens) (UniProt P47870+P18507+P47869); experiment: Maximal efficacy for GABA-evoked chloride currents mediated by human Gamma-aminobutyric acid GABA-A receptor alpha2-beta2-gamma2L expressed in Xenopus oocytes; format: cell-based; details: Oocyte
How it was run: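 Human α2β2γ2L cDNAs, 1.5 ng total in 30 nL at a 1:1:1 ratio, injected into the animal pole of oocytes. Oocytes held at 15 °C in supplemented modified Barth's solution, pH 7.5. Compounds were applied for 60 s together with GABA at EC10 (10% of the 10 mM GABA maximum), final DMSO ≤0.1%. Readout was % potentiation of Cl- current from concentration-response curves.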

[2] = molecular target: T1, GABA A receptor alpha-2/beta-2/gamma-2 (Homo sapiens, UniProt P18507+P47869+P47870); experiment: Effective concentration against GABA-evoked chloride currents mediated by human Gamma-aminobutyric acid GABA-A receptor alpha2-beta2-gamma2L expressed in Xenopus oocytes; format: cell-based, Oocyte
T1 sequence (P47870 whole entry): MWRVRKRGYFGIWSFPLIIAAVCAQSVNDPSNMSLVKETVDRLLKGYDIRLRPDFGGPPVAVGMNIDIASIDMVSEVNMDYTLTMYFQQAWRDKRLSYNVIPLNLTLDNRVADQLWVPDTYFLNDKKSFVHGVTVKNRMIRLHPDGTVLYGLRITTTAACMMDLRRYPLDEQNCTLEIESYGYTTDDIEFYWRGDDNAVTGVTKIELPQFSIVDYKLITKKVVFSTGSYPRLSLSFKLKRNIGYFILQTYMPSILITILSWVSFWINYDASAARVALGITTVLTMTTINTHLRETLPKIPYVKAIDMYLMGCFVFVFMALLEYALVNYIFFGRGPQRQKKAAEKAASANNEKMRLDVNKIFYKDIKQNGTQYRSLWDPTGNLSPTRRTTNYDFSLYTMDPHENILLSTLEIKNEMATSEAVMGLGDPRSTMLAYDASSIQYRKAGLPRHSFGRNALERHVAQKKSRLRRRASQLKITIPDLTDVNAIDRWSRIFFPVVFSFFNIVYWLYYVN
T1 sequence (P18507 whole entry): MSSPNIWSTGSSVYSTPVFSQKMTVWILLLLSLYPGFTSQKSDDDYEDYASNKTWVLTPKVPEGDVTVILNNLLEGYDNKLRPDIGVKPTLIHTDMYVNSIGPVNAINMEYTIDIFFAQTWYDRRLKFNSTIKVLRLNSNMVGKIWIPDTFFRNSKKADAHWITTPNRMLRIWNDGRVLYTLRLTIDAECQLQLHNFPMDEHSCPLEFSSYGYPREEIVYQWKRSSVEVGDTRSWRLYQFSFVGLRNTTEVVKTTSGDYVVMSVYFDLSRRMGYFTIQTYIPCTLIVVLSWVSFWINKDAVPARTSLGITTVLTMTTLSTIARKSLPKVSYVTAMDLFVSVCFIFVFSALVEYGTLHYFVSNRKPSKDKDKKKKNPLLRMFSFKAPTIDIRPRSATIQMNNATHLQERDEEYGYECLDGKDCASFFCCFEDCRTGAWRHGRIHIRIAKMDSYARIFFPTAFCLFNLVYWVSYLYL
T1 sequence (P47869 whole entry): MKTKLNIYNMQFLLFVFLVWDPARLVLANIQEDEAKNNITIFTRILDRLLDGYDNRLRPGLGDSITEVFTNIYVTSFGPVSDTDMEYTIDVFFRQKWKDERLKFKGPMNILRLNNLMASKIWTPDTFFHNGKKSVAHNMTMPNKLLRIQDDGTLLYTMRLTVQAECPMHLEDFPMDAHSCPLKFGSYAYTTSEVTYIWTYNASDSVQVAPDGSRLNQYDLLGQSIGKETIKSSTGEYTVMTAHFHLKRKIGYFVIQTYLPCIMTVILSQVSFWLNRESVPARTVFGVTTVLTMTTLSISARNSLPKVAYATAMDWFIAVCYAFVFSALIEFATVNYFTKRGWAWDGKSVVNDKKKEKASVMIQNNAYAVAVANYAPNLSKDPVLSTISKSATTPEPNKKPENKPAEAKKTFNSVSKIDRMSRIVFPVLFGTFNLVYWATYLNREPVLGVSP
How it was run: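 Human α2β2γ2L cDNAs, 1.5 ng total in 30 nL at a 1:1:1 ratio, injected into the animal pole of oocytes. Oocytes held at 15 °C in supplemented modified Barth's solution, pH 7.5. Readout was % potentiation of Cl- current from concentration-response curves.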

[3] = Effective concentration required for reversible loss of righting reflex in Xenopus laevis tadpoles; format: functional, Tadpole

| SMILES | Maximal efficacy [1] | EC50 [2] | EC50 [3] |
| --- | --- | --- | --- |
| COC(=O)c1cn(-c2ccc(Cl)cc2Cl)c(-c2ccc(Br)cc2)n1 | 258% | 3.4 µM |  |
| Cc1cn(-c2ccccc2)c(-c2ccccc2)n1 | -25% |  |  |
| CCOC(=O)c1cncn1[C@H](C)c1ccccc1 [ETOMIDATE] | 501% |  | 2300 nM |
| c1ccc(-c2nccn2-c2ccccc2)cc1 | -5.3% |  |  |
| CCOC(=O)c1cn(-c2ccc(Cl)cc2Cl)c(-c2ccc(OC)cc2)n1 | 362% | 1.9 µM |  |
| CCCOC(=O)c1cn(-c2ccc(Cl)cc2Cl)c(-c2ccc(Br)cc2)n1 | 537% | 1.7 µM |  |
| CCOC(=O)c1cn(-c2ccccc2)c(-c2ccc(C)cc2)n1 | 625% | 4.1 µM |  |
| CCN(CC)C(=O)c1cn(-c2ccc(Cl)cc2Cl)c(-c2ccc(Cl)cc2)n1 | 32.4% | 4.4 µM |  |
| CCCC(C)C1(CC)C(=O)NC(=O)NC1=O (stereo unspecified) [PENTOBARBITAL] | 214% | 50 µM |  |
| CCOC(=O)c1cn(-c2ccc(Cl)cc2Cl)c(-c2ccc(I)cc2)n1 | 180% | 0.45 µM |  |
| CCOC(=O)c1cn(-c2ccc(Cl)cc2Cl)c(-c2ccccc2)n1 | 508% | 1.8 µM |  |
| CCOC(=O)c1cn(-c2ccccc2)c(-c2ccccc2)n1 | 638% | 6.4 µM |  |
| CN1CCN(C(=O)c2cn(-c3ccc(Cl)cc3Cl)c(-c3ccc(Cl)cc3)n2)CC1 | 58.2% | 1.3 µM |  |
| CC(C)c1cccc(C(C)C)c1O [PROPOFOL] | 461% | 11.2 µM | 1900 nM |
| CCOC(=O)c1cn(-c2ccc(Cl)cc2)c(-c2ccc(Cl)cc2)n1 | 302% | 1.5 µM |  |
| CCOC(=O)c1cn(-c2ccc(Cl)cc2Cl)c(-c2ccc([N+](=O)[O-])cc2)n1 | 413% | 2.4 µM |  |
| CCOC(=O)c1cn(-c2ccc(F)cc2)c(-c2ccc(F)cc2)n1 | 569% | 3.1 µM |  |
| CCOC(=O)c1cn(-c2ccc(Cl)cc2Cl)c(-c2ccc(C)cc2)n1 | 568% | 1 µM |  |
| CCOC(=O)c1cn(-c2ccc(Cl)cc2Cl)c(-c2ccc(N)cc2)n1 | 406% | 4.3 µM |  |
| CCOC(=O)c1cn(-c2ccc(Cl)c(Cl)c2)c(-c2ccc(Cl)cc2)n1 | 521% | 2.3 µM |  |
| CC(=O)[C@H]1CC[C@H]2[C@@H]3CC[C@H]4C[C@H](O)CC[C@]4(C)[C@H]3C(=O)C[C@]12C | 322% |  |  |
| CCOC(=O)c1cn(-c2ccc(Cl)cc2Cl)c(-c2ccc(Br)cc2)n1 | 388% | 0.19 µM |  |
| CCOC(=O)c1cn(-c2ccccc2)c(-c2ccc(OC)cc2)n1 | 369% | 9.1 µM |  |
| O=C(O)c1cn(-c2ccc(Cl)cc2Cl)c(-c2ccc(Cl)cc2)n1 | 256% | 8.7 µM |  |
| CCOC(=O)c1cn(-c2ccc(Cl)cc2Cl)c(-c2ccc(NC(C)=O)cc2)n1 | 209% | 19 µM |  |
| CCOC(=O)c1cn(-c2ccc(Cl)cc2Cl)c(-c2ccc(Cl)cc2)n1 | 390% | 0.6 µM | 1200 nM |
| CCOC(=O)c1cn(-c2ccccc2)c(-c2ccc(Cl)cc2)n1 | 458% | 4.2 µM |  |
| CCOC(=O)c1cn(-c2cccc(Cl)c2)c(-c2ccccc2)n1 | 350% | 3 µM |  |
| O=C(OCCN1CCCCC1)c1cn(-c2ccc(Cl)cc2Cl)c(-c2ccc(Br)cc2)n1 | -14% |  |  |
